# The sample as a whole holds a higher share of hits than the screen did.
# T cruzi repl: T. cruzi replication inhibition. AID 1885. T. cruzi beta-gal in NIH3T3, luminescence, 90 h. 300,000 tested, 1.4% active. inhibition, % (test concentration not listed);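 active = mean inhibition across valid replicates above about 55%, limit read from the data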;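 note: signal also drops with host cell toxicity which is not excluded here; 0% = plate median of DMSO wells and 100% = zero luminescence signal; higher percent means less beta-gal luminescence so fewer parasites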
#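 Assay system: NIH/3T3 host cells with β-galactosidase reporter T. cruzi; input: 5,000 host fibroblasts per well; compound: single 50 nL compound addition per well in DMSO; timing: ≥90 h infection period, 3 h prior cell attachment; measured by: GalScreen β-gal luminescence, detergent lysis, 60 min; evaluation: percent inhibition of parasite-derived β-gal signal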
# Lipid droplet: hepatic lipid droplet formation modulation; AML12 mouse hepatocytes, oleate lipid droplets, BODIPY imaging; inhibition, % at 6.5 µM; 240,000 tested, 0.4% active; AID 1656;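 active = lipid droplet intensity inhibited by at least 50%, with more than 500 cells counted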
#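 Test system: AML12 hepatocytes (mouse); reagent: oleate loading, 100 µM; dosing: one dose, 6.5 µM compound; incubation: overnight exposure; signal: fluorescence imaging, 20x objective, two fields per well; read-out basis: % inhibition of corrected integrated BODIPY droplet signal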
# L major viab: Leishmania major promastigote growth inhibition. Leishmania major promastigotes, resazurin fluorescence viability. AID 1063. inhibition, % at 10 µM. 200,000 tested, 9% active; in the data active = inhibition above about 50%;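 note: promastigotes grown with compound for 44 hours at 28 °C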
# MPTP inh: inhibitors of mitochondrial permeability transition pore; isolated mouse mitochondria, Ca2+ swelling absorbance, 30 min; inhibition, % at 10 µM; 360,000 tested, 1.4% active; AID 602449;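 active = inhibition of 50% or more, scaled per plate between neutral and stimulator controls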;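 note: 0% = DMSO wells given calcium and 100% = 1 mM EGTA wells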
# Redox H2O2 prof: compounds producing H2O2 with reducing agent – biochemical, NIH compound library profiling, artefact control for MLSCN library redox annotation, primary screen. DTT-dependent redox cycling H2O2, phenol red/HRP absorbance; 100% = 100 µM peroxide control, 0% = buffer. 200,000 tested, 0.03% active. activation, % at 10 µM. AID 878;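 active = activation of at least 50% relative to the plate's high and low controls in the primary single-dose screen; inactive = activation below 50%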;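 note: compound incubated with DTT at 0.8 mM final as the reducing agent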
# MPTP counter: Rhodamine 123 counter-screen of mitochondrial pore hits | 5,000 tested, 78% active | inhibition, % at 10 µM | isolated mitochondria, membrane potential, Rhodamine 123 fluorescence | shares compounds with MPTP inh | AID 624504; in the data active = inhibition above about 22%;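 note: 0% = DMSO vehicle and 100% = positive control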
# MPTP abs DR: dose response confirmation of mitochondrial permeability transition pore inhibitors. shares compounds with MPTP inh. isolated mitochondria swelling, absorbance. IC50, µM. 780 tested, 58% active. AID 651561; in the data active = IC50 below about 20 µM
# MPTP cs DR: MPTP inhibitor counter-screen activity, dose response; shares compounds with MPTP inh; isolated mitochondria counterscreen, fluorescence read-out; IC50, µM; 780 tested, 49% active; in the data active = IC50 below about 80 µM
# Active calls of the source: *; ? = inconclusive; · = no result given.
SMILES,T cruzi repl,Lipid droplet,L major viab,MPTP inh,Redox H2O2 prof,MPTP counter,others
CCOC(=O)c1ccc(NC(=S)N(CCN(C)C)Cc2cccs2)cc1,15.8,19.1,18.1,-0.4,-2.4,·,
Cc1ccc(-c2nc(CN(Cc3cnn(C)c3)C(C)C)c(C)o2)o1,-5.8,-8.0,2.9,-0.2,-0.7,·,
CCOC(=O)CC(NS(=O)(=O)c1ccc(NC(C)=O)cc1)c1ccc(OCC)cc1 (stereo not drawn),5.1,9.4,5.1,-0.6,1.6,·,
O=C(Cc1cccc2ccccc12)Nc1ccc(OC(F)F)c(Cl)c1,29.2,-16.2,39.0,85.1*,0.7,90.1*,
CN(C)S(=O)(=O)c1ccc(-c2csc(N/N=C/c3ccc(O)cc3)n2)cc1,21.3,19.2,·,58.0*,·,43.0*,
CCN(CC)CCOc1ccc(/C(=C(\Cl)c2ccccc2)c2ccccc2)cc1,50.2,·,·,104.0*,·,-13.4,
Cc1ccc2c(c1)N(CC(=O)NCCC1=CCCCC1)C(=O)c1cccnc1O2,14.1,-11.3,·,-1.0,·,·,
Cc1cc(F)ccc1-c1cc(C(=O)NCc2cccc(C(F)(F)F)c2)[nH]n1,·,·,·,9.4,·,·,
Cc1ccc(NC(=S)NNC(=S)Nc2cccc(C(F)(F)F)c2)cc1,44.0,9.8,·,73.3*,·,53.3*,
Cn1cc(S(=O)(=O)NCc2ccc3c(c2)OCO3)c(C(F)(F)F)n1,-5.1,7.7,·,-1.9,·,·,
CCCCNC(=S)Nc1ccc(Oc2ccccc2)cc1,·,2.7,21.5,76.0*,0.4,91.4*,
CC(=O)/C=C\c1ccccc1OC(=O)c1cc2ccccc2oc1=O,-18.0,6.4,·,0.3,·,·,
CC1(C)Cc2c(C#N)c(N3CCN(C(=O)c4ccco4)CC3)nc(-c3ccco3)c2CS1,9.7,-2.8,18.8,-0.2,0.4,·,
Cc1ccc(C)c(NC(=O)C2C(c3ccccc3)C2(Cl)Cl)c1 (stereo not drawn),-10.4,·,41.9,75.7*,-5.0,88.9*,
Cc1ccc(NC(=S)NNc2ccc(C(=O)O)cc2[N+](=O)[O-])cc1C,-5.5,·,·,53.7*,·,64.3*,
O=S(=O)(c1ccc(Cl)cc1)N1CCN(c2ncnc3sccc23)CC1,·,·,·,70.1*,·,94.3*,
C#CCOCCOCCOCCNc1nc(N2CCN(C(=O)[C@H](CC(N)=O)n3cc(C(N)[C@@H](C)CC)nn3)CC2)nc(N2CCN(C(=O)[C@H](CCC(=O)O)n3cc([C@@H](N)CCCCN)nn3)CC2)n1 (stereo partly drawn),·,·,·,0.5,·,·,
CCc1nc(SCc2ccc(OCC(C)C)cc2)n[nH]1,10.8,-3.3,·,86.3*,·,66.5*,
N#C/C(=C(/O)c1ccc2c(c1)OCO2)c1nc2cc(C(F)(F)F)ccc2s1,-16.3,-27.5,·,84.3*,·,93.7*,
CCOC(=O)c1cn2nc(Oc3ccc(C#N)cc3)ccc2n1,-23.4,-8.5,·,0.5,·,·,
Nc1nc2cc3c(cc2cc1C(=O)NCc1ccc(F)cc1)OCO3,·,·,·,85.9*,·,95.1*,
CCCn1c(/C=N/Nc2nc3ccccc3[nH]2)nc2ccccc21,·,-34.0,100.4*,89.9*,-0.3,80.8*,
CC1=C([N+](=O)[O-])C(c2cccc(Br)c2)C2=C(N1)c1ccccc1C2=O (stereo not drawn),?,?,32.5,85.0*,0.1,58.5*,
O=C(c1ccccc1)c1n[nH]c(-c2ccccc2)cc1=O,-10.7,-36.6,-11.3,-0.6,0.2,·,
CCN(CC(=O)Nc1c(F)cccc1F)C(=O)c1ccc(S(=O)(=O)N(CC)c2ccccc2)cc1,·,·,·,-0.5,·,·,
SMILES,T cruzi repl,Lipid droplet,L major viab,MPTP inh,Redox H2O2 prof,MPTP counter,others
Cc1ccc(CNC(=O)c2cc(-c3cc(C)cc(C)c3O)n[nH]2)cc1,30.8,14.4,·,88.0*,·,72.8*,
Cc1cc2nc3ccc(=[N+](C)C)cc-3sc2cc1N,68.8*,-12.0,·,62.9*,·,36.6*,
O=C(c1ccc2c(=O)n3c(nc2c1)CCC3)N1CCN(S(=O)(=O)c2ccccc2Br)CC1,·,·,·,-1.9,·,·,
CCOC(=O)N1CCN(c2nc(N(c3ccccc3)c3ccccc3)nc(-n3ccnc3)n2)CC1,49.0,-2.3,·,·,·,·,
CC(=O)Nc1c2c3c(cccc3n(C)c1=O)C(=O)c1ccccc1-2,0.7,·,7.0,0.3,-6.3,·,
CC1CCCN(CCC(=O)c2ccc(Br)cc2)C1 (stereo not drawn),·,-0.5,96.0*,114.1*,0.3,5.3,MPTP abs DR=5.67*;MPTP cs DR=>80
Cc1ccc(-c2csc(N3CCC(NS(=O)(=O)c4ccc5c(c4)OCCO5)CC3)n2)cc1,19.6,·,6.3,95.1*,0.3,95.3*,
COc1ccc(OCC(=O)N/N=C(\C)c2ccc(-n3ccnc3)cc2)cc1,7.0,3.5,20.0,1.6,0.0,·,
CN(Cc1ccc(OC(F)F)cc1)C(=O)c1cccc(S(=O)(=O)N2CCN(Cc3ccccc3)CC2)c1,·,·,·,58.2*,·,99.3*,
CCOC(=O)c1ccc(NC(=O)CCc2nc(-c3ccc(C)cc3)no2)cc1,14.7,-37.9,4.8,85.4*,0.6,85.5*,
Clc1ccc2c(N/N=C/c3ccccc3Br)ccnc2c1,55.5*,7.8,99.2*,57.4*,·,98.5*,
O=C(Nc1ccccc1-c1nc2ccccc2[nH]1)c1ccc(S(=O)(=O)N2CCCCC2)cc1,58.5*,·,21.6,50.5*,-3.1,28.0*,
CC(=O)c1ccc(NC(=O)c2cn(C)c(=O)c3ccccc23)cc1,·,·,·,-3.2,·,·,
NC(Cc1ccc(C(F)(F)F)cc1)c1csc(Nc2ccc(C(=O)NCc3ccco3)cn2)n1 (stereo not drawn),·,·,·,2.1,·,·,
COc1ccc(C(=O)NNC(=O)c2cccs2)cc1S(=O)(=O)N1CCOCC1,·,·,·,-0.3,·,·,
O=C(c1ccc(Cl)cc1)N1CCCC(C(=O)N2CCN(c3ccccc3)CC2)C1 (stereo not drawn),7.3,-6.0,·,2.6,·,·,
CC(C)(C)n1nnnc1C(c1cccs1)N(Cc1ccccc1)Cc1ccco1 (stereo not drawn),51.4,·,12.2,-0.4,0.0,·,
CCCC(=O)c1ccc(N2CCN(C(=O)c3ccccc3Br)CC2)c(F)c1,-26.5,14.6,9.5,79.7*,2.3,65.6*,
Cc1ccc(Cl)cc1-c1cc(C(=O)NCc2cc(C(F)(F)F)cc(C(F)(F)F)c2)[nH]n1,·,·,·,95.7*,·,82.7*,
O=C(O)CN(c1ccccc1)S(=O)(=O)c1cc(C(F)(F)F)cc(C(F)(F)F)c1,4.2,-4.2,-3.1,4.0,-0.4,·,
O=C(Nc1cc(Cl)cc(Cl)c1)c1coc(=O)c(Br)c1,-3.5,-3.5,·,80.6*,·,86.9*,

# Source: PubChem
